# Assays:
# PK studies in the rat = format: in vivo; conditions: Sprague Dawley, plasma, intravenous, 1 mg·kg^−1
# In short: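 Male Sprague Dawley rats were given test compound at 1 mg·kg−1 IV or 3 mg·kg−1 orally; dose was set by syringe weight difference. Serial tail-vein blood was taken from 2 to 1440 min and centrifuged at 4°C. Plasma was stored at −20°C and then quantified by LC–MS/MS against calibration curves in control rat plasma. Parameters were derived by non-compartmental analysis.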
# [1] = Plasma protein binding by equilibrium dialysis, rat plasma; format: in vitro ADME; conditions: 10 μM, 18 h at 37°C, mean, n of at least 3
# In short: (§1)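 Test compound at 10 μM final was added to plasma and dialysed against buffer across a 5 kD membrane in a rotating unit for 18 h at 37°C. Buffer and plasma-side aliquots were quenched in methanol and measured by LC–MS/MS. Free fraction is the mean of at least three studies.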
# DPP1 = DPP1 (Homo sapiens, UniProt P53634); experiment: DPP1 activity cell assay; format: cell-based; conditions: read-out: DPP1 IC50, corrected for PPB; in vitro potency corrected for rat PPB
# neutrophil elastase (NE) = experiment: Onset studies: NE activity in rat blood and bone marrow lysates; format: in vivo; conditions: onset 1 (14 day study), bone marrow
# In short: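 Rats were dosed orally twice daily with test compound, 3.6 mg·kg−1 and then 10.7 mg·kg−1 8 h later, against citrate buffer pH 3.0 vehicle. Onset 1 ran 5, 8, 10, 12 or 14 days. Femurs were taken under isoflurane 2 h after the last dose. Marrow leukocytes were lysed on ice at 10^8 cells mL−1. Lysates received Methoxysuccinyl-Ala-Ala-Pro-Val-AMC and were read by fluorescence (ex 350–380, em 450–460 nm) for up to 60 min. Initial rate came from the linear range.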
# proteinase 3 (PR3) = experiment: Onset studies: PR3 activity in rat blood and bone marrow lysates; format: in vivo; conditions: onset 1 (14 day study), bone marrow
# In short: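 Male Sprague Dawley rats received test compound orally twice daily, 3.6 and 10.7 mg·kg−1 8 h apart, for up to 14 days. Vehicle was citrate buffer pH 3.0. Blood and femoral marrow lysates (10^8 cells mL−1, Triton X-100) were incubated 15 min, then given the 5-FAM/QXL520 quenched peptide substrate. Fluorescence (ex 320–490, em 405–520 nm) was followed up to 60 min. Initial rate came from the linear portion.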
# cathepsin G (CatG) = experiment: Onset studies: CatG activity in rat blood and bone marrow lysates; format: in vivo; conditions: two onset studies, small assay window
# In short: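 Male Sprague Dawley rats (200–400 g) were dosed orally twice daily, 3.6 mg·kg−1 in the morning and 10.7 mg·kg−1 8 h later, for 5–14 days (onset 1) or 1–8 days (onset 2). Vehicle was 0.1 M citrate buffer, pH 3.0. Blood and femoral marrow cells were lysed at 10^8 cells mL−1 in Triton X-100 buffer. Lysates were incubated 15 min, then given N-succinyl-Ala-Ala-Pro-Phe-pNA and read by absorbance at 405 nm for 90–120 min. Initial rate was taken from the linear range.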
# NSP activity = experiment: Pharmacokinetic/pharmacodynamic modelling of NSP activity in rat; format: in vivo
# In short: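 Rat NSP activity time courses were fitted with an indirect response model: production rate kin scaled by uninhibited DPP1 fraction 1 − C/(IC50 + C), loss rate kout, baseline taken as 100%. IC50 was the in vitro cell potency corrected for plasma protein binding. Exposure was simulated with a one-compartment PK model. kout was fitted to blood data from the onset study and bone marrow data from the recovery study.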
# [2] = Prediction of human PK for AZ2; conditions: predicted
# [3] = Plasma protein binding by equilibrium dialysis, human plasma; format: in vitro ADME; conditions: 10 μM, 18 h at 37°C, mean, n of at least 3
# In short: as §1
clearance (PK studies in the rat),PPB (%free) [1],IC50 (DPP1),CL [2],PPB (%free) [3],Compound,days of treatment to reach maximum reduction in NE activity (neutrophil elastase (NE)),days of treatment to reach maximum reduction in PR3 activity (proteinase 3 (PR3)),effect on CatG activity (cathepsin G (CatG)),maximum reduction in protease activity in blood (NSP activity; onset studies),maximum reduction in protease activity in bone marrow (NSP activity; recovery study)
6.67 mL/min,4.1 %free,140 nM,–,–,"N#Cc1ccc(-c2ccc(C[C@@H](C#N)NC(=O)[C@@H]3CCCCN3)cc2)cc1 [AZ1, (S)‐N‐((S)‐1‐cyano‐2‐(4′‐cyanobiphenyl‐4‐yl)ethyl)piperidine‐2‐carboxamide]",8 days,8 days,lack of effect,about 75%,–
1.67 mL/min,11 %free,–,3.4 L/h,9.1 %free,"N#Cc1ccc(-c2ccc(C[C@@H](C#N)NC(=O)C3(N)CCOCC3)cc2)cc1 [AZ2, (S)‐4‐amino‐N‐(1‐cyano‐2‐(4′‐cyanobiphenyl‐4‐yl)ethyl)tetrahydro‐2H‐pyran‐4‐carboxamide]",–,–,–,–,90%
